Shown are actives, neighbours in structure and some others; about 3.9% of the full set was active somewhere.
HEK293 NFkB inh: inhibitors of PMA/ionomycin-induced NF-kB reporter, primary screen, antigen receptor NF-kB inhibitor project, cell-based, HEK-293 luciferase reporter, luminescence; HEK-293 NF-kB luciferase reporter; inhibition, % at 3 µM; 62,000 compounds, 0.21% hits; AID 465, 2006;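 active = inhibition above the mean of all tested compounds plus 3 SD, cut at about 40% in these data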
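Signal: luciferase luminescence; Material: HEK-293 cells with stable firefly luciferase reporter driven by four HIV NF-kB elements; Probe or stimulus: PMA with ionomycin; Replication: tested once; Times: 1 h compound pretreatment, then 16 h stimulation at 37 °C, 5% CO2; Benchmarks: DMSO and 10 µM reference inhibitor; Evaluation: per-plate % inhibition versus controls.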
SF-1 act: activators of human SF-1, primary screen, cell-based, CHO-K1, Gal4-SF-1 LBD, luciferase luminescence; Steroidogenic factor 1 (Homo sapiens), Q13285; CHO-K1 Gal4-SF-1 LBD luciferase reporter; % increase over DMSO SF-1-specific signal; activation, % at 10 µM; 65,000 compounds, 1.9% hits; AID 522, 2006;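 active = activation above the mean activation of all tested compounds plus 3 SD, cut at about 50% in these data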
Target sequence (Q13285 whole entry, looked up, the tested form may be a part): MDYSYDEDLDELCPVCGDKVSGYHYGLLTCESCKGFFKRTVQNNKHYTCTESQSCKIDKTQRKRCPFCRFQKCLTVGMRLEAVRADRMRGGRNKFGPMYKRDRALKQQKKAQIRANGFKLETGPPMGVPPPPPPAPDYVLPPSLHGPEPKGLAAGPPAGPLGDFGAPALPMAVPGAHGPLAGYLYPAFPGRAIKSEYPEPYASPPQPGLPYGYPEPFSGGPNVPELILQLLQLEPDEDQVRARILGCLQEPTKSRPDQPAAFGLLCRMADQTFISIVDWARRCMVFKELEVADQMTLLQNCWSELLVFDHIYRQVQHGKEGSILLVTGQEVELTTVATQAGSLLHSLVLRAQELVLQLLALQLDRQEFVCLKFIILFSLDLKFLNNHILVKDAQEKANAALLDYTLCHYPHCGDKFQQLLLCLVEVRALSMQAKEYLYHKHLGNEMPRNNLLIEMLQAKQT
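Material: CHO-K1 cells with Gal4–hSF-1 LBD chimera plus Gal4-driven luciferase / Input: 4,000 CHO-K1 cells per well / Incubation: compound exposure 20 h at 37 °C / Signal: luminescence read 15 min after SteadyLite luciferase reagent, after room-temperature equilibration / Read-out: percent activation versus DMSO / Benchmarks: DMSO negative control and −SF1 background wells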
Jurkat viability: cytotoxicity toward Jurkat T cells, primary screen, cytotoxicity control, cell-based, Jurkat E6.1, 60K MLSMR library | Jurkat E6.1 viability, ATP luminescence, 48 h | inhibition, % at 4 µM | AID 463, 2006 | 56,000 compounds, 1.2% hits;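 active = inhibition above the mean inhibition of all tested compounds plus 3 SD, cut at about 28% in these data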
RORA act: activators of orphan receptor RORA, primary screen, cell-based, luminescence | Nuclear receptor ROR-alpha (Homo sapiens), P35398 | CHO-K1 Gal4-RORA LBD luciferase reporter; percent increase over mock-subtracted basal signal | activation, % at 10 µM | 65,000 compounds, 1.5% hits | AID 560, 2006;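 active = activation above the mean of all tested compounds plus 3 SD, cut at about 49% in these data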
Of the large screens only hits and unclear results are named; the others gave an inactive call.

COC(=O)c1c(C(=O)OC)c2ccncn2c1Cl	none (no result: Jurkat viability)
COc1ccccc1CN1CCN(C(CC(C)C)c2nnnn2Cc2cccs2)CC1 (stereo unspecified)	none
Cn1c(SCc2ccc(F)cc2)nnc1-c1ccccn1	SF-1 act 64
Cc1ccc(C2C(C(=O)c3cc4ccccc4o3)=C(O)C(=O)N2CCCN(C)C)cc1 (stereo unspecified)	none (no result: HEK293 NFkB inh, Jurkat viability)
Cc1ccc2nsnc2c1S(=O)(=O)N(Cc1cc2cccc(C)c2[nH]c1=O)CC1CCCO1 (stereo unspecified)	none
CCOC(=O)C1CCCN(C(=O)c2cc3c(-c4cccc(OC)c4)nn(C)c3s2)C1 (stereo unspecified)	Jurkat viability 79
O=C(NC1C=CS(=O)(=O)C1)c1sc2ccccc2c1Cl (stereo unspecified)	none
Cc1cc(C(=O)Nc2sc(C)c(C)c2C#N)no1	none
NC(=O)c1ccsc1NC(=O)c1cccs1	SF-1 act 55, RORA act 68
O=c1c(-c2ccc(F)cc2)coc2cc(O)ccc12	SF-1 act 63, RORA act 84
COc1ccc(-c2nc(C#N)c(NCCc3ccccc3)o2)cc1OC	SF-1 act 78, RORA act 70
O=C(Nc1ccc2c(c1)oc1ccccc12)c1ccc(Br)o1	RORA act 68
Cc1noc(C)c1C(=O)OCC(=O)c1ccc[nH]1	none
COc1ccc(NC(=O)c2ocnc2C)cc1OC	none (no result: Jurkat viability)
Nn1c(SCc2nc3ccccn3c2Br)nnc1-c1cccnc1	none
COC(=O)c1cc2c(ccn2-c2ccc(F)cc2)n1CC(=O)N1CCN(C(=O)c2ccco2)CC1	none
Cc1ccc2cc3c(NC(=O)C(C)C)nn(C)c3nc2c1	none
Cc1ccc(NC(=O)c2noc3c2CCCCC3)cc1	RORA act 55.5
Cc1cc(NC(=O)CCC(=O)N(c2ccccc2)C(C(=O)NCC2CCCO2)c2cccnc2)no1 (stereo unspecified)	none
CCOC(=O)C1CCN(C(=O)Nc2ccc(Cl)cc2Cl)CC1	none
Brc1cnn(-c2nc(N3CCOCC3)nc(N3CCOCC3)n2)c1	none
C=CCOC(=O)c1sc(NC(=O)c2ccco2)nc1C	SF-1 act 93, RORA act 53
C=C(C)CSc1nnc([C@@H](NC(=O)OC(C)(C)C)C(C)CC)o1 (stereo partly specified)	none
CCOC(=O)CSc1nc2ccccc2c(=O)n1NC(=O)c1ccccc1	SF-1 act 56.0
O=C(N1CCN=C1SCc1cccnc1)C12CC3CC(CC(C3)C1)C2	none
Cc1ccc(NC(=O)c2noc3c2CCCCC3)cc1C	none
Cc1sc(NC(=O)c2cccs2)c(C(N)=O)c1C	SF-1 act 51
CCCCn1c(CN2CCN(c3cccc(Cl)c3)CC2)nc2c1c(=O)[nH]c(=O)n2C	Jurkat viability 80.5
COCc1nc(-c2ccc(-c3ccccc3)nc2OC)no1	RORA act 72 (no result: Jurkat viability)
CCOc1cc(C(=O)NCCOC)ccc1OC	none
Cc1csc(NC(=O)CCn2c(=O)sc3ccccc32)n1	none
O=C(Nc1cccc(Cl)c1)c1cnn2cccnc12	SF-1 act 105
CCc1cccc(NC(=O)c2ccc(Br)o2)c1	none
COc1ccc2c(Cl)c(C(=O)NC3CCS(=O)(=O)C3)sc2c1 (stereo unspecified)	SF-1 act 50 (no result: Jurkat viability)
CN(CCCC(=O)Nc1ccncc1)S(=O)(=O)c1ccc(Cl)cc1	Jurkat viability 45
CCOC(=O)CNC(=O)c1sc(NC(=O)c2ccccc2F)nc1C	SF-1 act 53
O=C(Nn1c(Cc2cccs2)nc2ccccc2c1=O)c1cccs1	none
c1ccc2c(c1)oc1c(Nc3ccc(CN4CCOCC4)cc3)ncnc12	SF-1 act 54
c1csc(CCNc2ncnc3sc4c(c23)CCC4)c1	Jurkat viability 40
Cc1ccc2c(c1)N(CC(=O)NCCc1c[nH]c3ccccc13)C(=O)CO2	none
CCC(=O)Nc1nc2ccccc2n1Cc1ccc(C)cc1	Jurkat viability 76.4
Fc1ccc(-c2nnc3ccc(N4CCc5ccccc5C4)nn23)cc1	none
CCCCOc1ccc(C2(C)CC(=O)NC2=O)cc1 (stereo unspecified)	none
Cc1ccc2nc(NC(=O)COC(=O)c3ccco3)sc2c1	RORA act 61 (no result: Jurkat viability)
COc1ccc(-n2ncc3c(N4CCC(C)CC4)ncnc32)cc1	none
CCOC(=O)C1=C(CNCc2ccc(C)cc2)NC(=O)NC1c1ccc(OC)cc1 (stereo unspecified)	Jurkat viability 34.6
CCc1ccc2oc(-c3cc(N)cc(C)c3O)nc2c1	Jurkat viability 47
Clc1ccccc1Cn1nnc(-c2cccs2)n1	SF-1 act 51

Source: PubChem BioAssay
